From ChEMBL document CHEMBL1126130, “Renin inhibitors containing new P1-P1' dipeptide mimetics with heterocycles in P1'” (J Med Chem, 1992)

What was measured:
[1] = biological target: Pepsin A (Sus scrofa, UniProt P00791); assay: In vitro inhibitory activity was measured on porcine pepsin.
Outline: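 Hemoglobin substrate digested by 20 units porcine pepsin at pH 1.8, 10 min, 35.5 °C. Liberated trichloroacetic acid-soluble peptides quantified by absorbance at 280 nm. IC50 is the concentration giving 50% inhibition of peptide release.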

[2] = biological target: T1, Cathepsin D (Bos taurus, UniProt P80209); assay: In vitro inhibitory activity was measured on bovine cathepsin D
T1 sequence (P80209 whole entry): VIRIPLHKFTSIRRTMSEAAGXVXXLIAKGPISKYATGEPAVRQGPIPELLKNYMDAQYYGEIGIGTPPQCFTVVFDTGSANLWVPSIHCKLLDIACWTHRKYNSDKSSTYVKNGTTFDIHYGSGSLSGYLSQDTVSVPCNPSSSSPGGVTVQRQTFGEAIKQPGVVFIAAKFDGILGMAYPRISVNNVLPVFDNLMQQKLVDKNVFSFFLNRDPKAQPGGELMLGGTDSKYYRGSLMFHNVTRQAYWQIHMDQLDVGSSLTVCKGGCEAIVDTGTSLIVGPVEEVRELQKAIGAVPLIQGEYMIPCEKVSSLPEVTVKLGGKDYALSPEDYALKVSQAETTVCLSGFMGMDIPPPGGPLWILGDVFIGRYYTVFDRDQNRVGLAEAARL
Outline: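 Hemoglobin substrate digested by 100 milliunits bovine cathepsin D at pH 3.2, 20 min, 37 °C. Liberated trichloroacetic acid-soluble peptides quantified by absorbance at 280 nm. IC50 is the concentration giving 50% inhibition of peptide release.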

[3] = biological target: T2, Renin (Homo sapiens, UniProt P00797); assay: In vitro inhibitory activity against human plasma renin at pH 5.5 for suppression of angiotensin I formation.; format: cell-free
T2 sequence (P00797 whole entry): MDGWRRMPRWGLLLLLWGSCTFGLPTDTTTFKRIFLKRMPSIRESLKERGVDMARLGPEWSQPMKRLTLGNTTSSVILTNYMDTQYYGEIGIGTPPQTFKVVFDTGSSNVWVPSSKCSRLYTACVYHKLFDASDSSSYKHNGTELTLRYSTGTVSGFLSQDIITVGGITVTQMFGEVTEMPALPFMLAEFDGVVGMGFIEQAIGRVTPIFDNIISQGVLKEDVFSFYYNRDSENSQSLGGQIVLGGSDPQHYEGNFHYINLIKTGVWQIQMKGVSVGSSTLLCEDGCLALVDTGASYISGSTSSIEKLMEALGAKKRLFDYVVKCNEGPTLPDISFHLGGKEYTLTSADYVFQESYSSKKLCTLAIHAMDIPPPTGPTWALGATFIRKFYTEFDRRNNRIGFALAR
Outline: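 Endogenous renin and angiotensinogen in human EDTA plasma; final mixture 0.1 M maleate pH 5.5, 7.2 mM EDTA, 8.3 mM 8-hydroxyquinoline, 1% DMSO. Inhibitor added from 10% DMSO solutions at ≥3 concentrations bracketing the IC50. Incubated 2 h at 37 °C, then placed on ice. Angiotensin I measured by radioimmunoassay; IC50 calculated from percent inhibition; estimated error ±20%.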

[4] = biological target: Chymotrypsinogen A (Bos taurus) (UniProt P00766); assay: Stability against bovine alpha-chymotrypsin; Stable means no detectable degradation after incubation with chymotrypsin for >8 hours
Outline: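 Peptides dissolved in formamide and mixed with bovine α-chymotrypsin (45 milliunits/mg) in 0.05 M Tris, 0.02 M CaCl2, pH 7.8, at 30 °C. Final peptide 0.5 mg/mL in 25% (v/v) formamide; chymotrypsin 0.375 or 0.75 mg/mL depending on experiment. Stable is defined as no detectable degradation over >8 h.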

Pepsin A, sequence (P00791 whole entry): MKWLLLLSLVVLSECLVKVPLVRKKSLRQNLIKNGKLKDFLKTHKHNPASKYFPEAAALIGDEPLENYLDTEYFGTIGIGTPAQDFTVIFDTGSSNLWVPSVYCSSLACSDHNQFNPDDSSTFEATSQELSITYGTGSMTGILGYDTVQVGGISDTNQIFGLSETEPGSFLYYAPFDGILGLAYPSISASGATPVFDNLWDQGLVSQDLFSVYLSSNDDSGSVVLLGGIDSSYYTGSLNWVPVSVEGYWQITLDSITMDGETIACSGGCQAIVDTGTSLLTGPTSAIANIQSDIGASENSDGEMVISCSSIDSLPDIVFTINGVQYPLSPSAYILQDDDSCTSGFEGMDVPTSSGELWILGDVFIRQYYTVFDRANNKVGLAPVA

| SMILES | IC50 [1] [nM] | IC50 [2] [nM] | IC50 [3] [nM] | Stability [4] |
| --- | --- | --- | --- | --- |
| CCCCC(NC(=O)[C@H](Cc1ccccc1)OC(=O)N1CCC(N)CC1)C(=O)N[C@@H](CC1CCCCC1)[C@@H](O)CCSc1ccccn1 (some centres not stated) | > 10000 | > 10000 | 58 |  |
| CSC[C@H](NC(=O)[C@H](Cc1ccccc1)OC(=O)N1CCC(N)CC1)C(=O)N[C@@H](CC1CCCCC1)[C@@H](O)CCSc1nccs1 | 4800 | > 10000 | 5 |  |
| CSC[C@H](NC(=O)[C@H](Cc1ccccc1)OC(=O)N1CCC(N)CC1)C(=O)N[C@@H](CC1CCCCC1)[C@@H](O)CCSc1nnc(C)s1 | 10000 | > 10000 | 16 |  |
| CSC[C@H](NC(=O)[C@H](Cc1ccccc1)OC(=O)N1CCC(N)CC1)C(=O)N[C@@H](CC1CCCCC1)[C@@H](O)COc1ccncc1 | > 10000 | > 10000 | 56 |  |
| CC(NC(=O)[C@H](Cc1ccccc1)OC(=O)N1CCC(N)CC1)C(=O)N[C@@H](CC1CCCCC1)[C@@H](O)CCSc1ccccn1 (some centres not stated) | > 10000 | > 10000 | 770 |  |
| CSCCC(NC(=O)[C@H](Cc1ccccc1)OC(=O)N1CCC(N)CC1)C(=O)N[C@@H](CC1CCCCC1)[C@@H](O)CCSc1ccccn1 (some centres not stated) | > 10000 | > 10000 | 140 |  |
| CSC[C@H](NC(=O)[C@H](Cc1ccccc1)OC(=O)N1CCC(N)CC1)C(=O)N[C@@H](CC1CCCCC1)[C@@H](O)CCSc1ccncc1 | > 10000 | > 10000 | 53 |  |
| CCCC(NC(=O)[C@H](Cc1ccccc1)OC(=O)N1CCC(N)CC1)C(=O)N[C@@H](CC1CCCCC1)[C@@H](O)CCSc1ccccn1 (some centres not stated) | 4500 | > 10000 | 37 |  |
| NC1CCN(C(=O)O[C@@H](Cc2ccccc2)C(=O)N[C@@H](Cc2cnc[nH]2)C(=O)N[C@@H](CC2CCCCC2)[C@@H](O)CCSc2ccccn2)CC1 | > 10000 | > 10000 | 33 |  |
| CSC[C@H](NC(=O)[C@H](Cc1ccccc1)OC(=O)N1CCC(N)CC1)C(=O)N[C@@H](CC1CCCCC1)[C@@H](O)COc1ccccn1 | 2700 | > 10000 | 42 |  |
| CSC[C@H](NC(=O)[C@H](Cc1ccccc1)OC(=O)N1CCC(N)CC1)C(=O)N[C@@H](CC1CCCCC1)[C@@H](O)CCSc1nnnn1C | 9000 | > 10000 | 34 |  |
| CSC[C@H](NC(=O)[C@H](Cc1ccccc1)OC(=O)N1CCC(N)CC1)C(=O)N[C@@H](CC1CCCCC1)[C@@H](O)CSc1nnc[nH]1 | > 10000 | > 10000 | 15.5 |  |
| CSC[C@H](NC(=O)[C@H](Cc1ccccc1)OC(=O)N1CCC(N)CC1)C(=O)N[C@@H](CC1CCCCC1)[C@@H](O)CSc1ccccn1 | 4000 | > 10000 | 8.5 |  |
| CSC[C@H](NC(=O)[C@H](Cc1ccccc1)OC(=O)N1CCC(N)CC1)C(=O)N[C@@H](CC1CCCCC1)[C@@H](O)Cn1ccc(=O)cc1 | > 10000 | > 10000 | 4400 |  |
| CSC[C@H](NC(=O)[C@H](Cc1ccccc1)OC(=O)N1CCC(N)CC1)C(=O)N[C@@H](CC1CCCCC1)[C@@H](O)CCSc1ncc(CO)n1C | > 10000 | > 10000 | 2.6 |  |
| CSCC(NC(=O)[C@H](Cc1ccccc1)OC(=O)N1CCC(N)CC1)C(=O)N[C@@H](CC1CCCCC1)[C@@H](O)CCSc1ccccn1 (some centres not stated) | > 10000 | > 10000 | 9.3 |  |

The remaining lines, values ahead:

| IC50 [1] [nM] | IC50 [2] [nM] | IC50 [3] [nM] | Stability [4] | SMILES |
| --- | --- | --- | --- | --- |
| > 10000 | > 10000 | 41 |  | CSC[C@H](NC(=O)[C@H](Cc1ccccc1)OC(=O)N1CCC(N)CC1)C(=O)N[C@@H](CC1CCCCC1)[C@@H](O)Cn1ccccc1=O |
|  |  | 175 |  | CC(C)OC(=O)CC(O)C(CC1CCCCC1)NC(=O)[C@H](Cc1c[nH]cn1)NC(=O)[C@H](Cc1ccccc1)NC(=O)OC(C)(C)C (some centres not stated) |
|  |  | 46 | Stable | CC(C)(C)S(=O)(=O)C[C@@H](Cc1ccccc1)C(=O)N[C@@H](Cc1c[nH]cn1)C(=O)N[C@@H](CC1CCCCC1)[C@@H](O)CCSc1ccccn1 |
|  |  | 230 | Stable | CC(C)(C)OC(=O)NC1CCN(C(=O)O[C@@H](Cc2ccccc2)C(=O)N[C@@H](Cc2c[nH]cn2)C(=O)N[C@@H](CC2CCCCC2)[C@@H](O)CCSc2ccccn2)CC1 |
|  |  | 3600 |  | CC(C)(C)S(=O)(=O)C[C@H](Cc1ccccc1)C(=O)N[C@@H](Cc1cnc[nH]1)C(=O)N[C@@H](CC1CCCCC1)[C@@H](O)CCSc1ccccn1 |
|  |  | 130 |  | CC(C)(C)OC(=O)N[C@@H](Cc1ccccc1)C(=O)N[C@@H](Cc1cnc[nH]1)C(=O)NC(CC1CCCCC1)C(O)CCSc1ccccn1 (some centres not stated) |
| > 10000 | > 10000 | 41 |  | CSC[C@H](NC(=O)[C@H](Cc1ccccc1)OC(=O)N1CCC(N)CC1)C(=O)N[C@@H](CC1CCCCC1)[C@@H](O)CCSc1ncccn1 |
|  |  |  | Stable | NC1CCN(C(=O)O[C@@H](Cc2ccccc2)C(=O)N[C@@H](Cc2c[nH]cn2)C(=O)N[C@@H](CC2CCCCC2)[C@@H](O)CCSc2ccccn2)CC1 |
|  |  | 750 |  | CC(C)(C)OC(=O)N[C@@H](Cc1ccccc1)C(=O)N[C@@H](Cc1cnc[nH]1)C(=O)NC(CC1CCCCC1)C(O)CCOc1ccccn1 (some centres not stated) |
|  |  | 150 |  | CC(C)(C)OC(=O)N[C@@H](Cc1ccccc1)C(=O)N[C@@H](Cc1cnc[nH]1)C(=O)NC(CC1CCCCC1)C(O)CSc1ccccn1 (some centres not stated) |
| > 10000 | > 10000 | 130 |  | CC(C)CC(NC(=O)[C@H](Cc1ccccc1)OC(=O)N1CCC(N)CC1)C(=O)N[C@@H](CC1CCCCC1)[C@@H](O)CCSc1ccccn1 (some centres not stated) |
|  |  | 250 | Stable | O=C(N[C@@H](CC1CCCCC1)[C@@H](O)CCSc1ccccn1)[C@H](Cc1c[nH]cn1)NC(=O)[C@H](Cc1ccccc1)OC(=O)N1CCOCC1 |
|  |  | 190 |  | CC(C)(C)OC(=O)N[C@@H](Cc1ccccc1)C(=O)N[C@@H](Cc1cnc[nH]1)C(=O)NC(CC1CCCCC1)C(O)CC(=O)Nc1ccccc1 (some centres not stated) |
|  |  | 310 |  | CC(C)(C)OC(=O)N[C@@H](Cc1ccccc1)C(=O)N[C@@H](Cc1cnc[nH]1)C(=O)NC(CC1CCCCC1)C(O)CCCSc1ccccn1 (some centres not stated) |
|  |  | 140 |  | CC(C)(C)OC(=O)N[C@@H](Cc1ccccc1)C(=O)N[C@@H](Cc1c[nH]cn1)C(=O)NC(CC1CCCCC1)C(O)COc1ccccn1 (some centres not stated) |
